Sampled rows, rich in hits. Any-hit rate of the full collection: about 3.2%.
Cneo AK release = Cryptococcus neoformans cell lysis inducers, primary screen, AK release luminescence, single concentration; AID 651654, 2012; C. neoformans lysis, adenylate kinase release luminescence, 4 h; normalised: neutral wells 0, clomiphene wells 100; actives 0.2% (n = 360,000); lysis activity, % at 15 µM;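 active = mean lysis activity across replicates of at least 80%, whatever share of replicates individually reach that level; inactive = mean lysis activity below 80%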
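Signal: Adenylate kinase release luminescence | Assay system: Log-phase Cryptococcus neoformans yeast cells | Input: Cells at 5 × 10^6 per mL | Buffer or medium: Fresh YPD growth medium | Compound: Single dose | Schedule: Static 4 h at 37 °C with compound, 1 h detection | Controls: Clomiphene | Read-out: Luminescence rise reflecting yeast cell lysis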
S100A4 MyoIIA = inhibitors of S100A4-myosin IIA peptide binding, primary screen, biochemical, fluorescence polarization, TAMRA-MyoIIA peptide; Protein S100-A4 (Homo sapiens), P26447; actives 0.14% (n = 360,000); inhibition, % at 10.7 µM;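 active = mean inhibition of at least 70% across replicates, with every replicate also reaching that level; inconclusive = mean inhibition reaches 70% but some replicates fall short; inactive = mean inhibition below 70%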
Target sequence (P26447 whole entry, looked up): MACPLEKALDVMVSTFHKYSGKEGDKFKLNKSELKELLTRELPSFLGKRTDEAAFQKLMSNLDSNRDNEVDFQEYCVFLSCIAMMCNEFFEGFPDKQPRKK
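Material: S100A4 monomer (human). Medium: Calcium-containing HEPES buffer, pH 7.2. Probe or stimulus: labelled myosin peptide probe, 5 nM. Compound dosing: one concentration per compound. Timing: polarization read 5 min after assay mix addition, stable 5–60 min. Benchmarks: DMSO as neutral control, TFP as positive control.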
Ecoli rRNA inh = reduced GFP signal of wild-type E. coli, primary screen, bacterial rRNA inhibitor project, GFP/RFP fluorescence, OD600, single point; actives 1.6% (n = 350,000); E. coli WT GFP vs humanized-ribosome RFP mutants, 24 h; active compounds read low; DMSO median 0, no signal -100; GFP signal change (wild-type ribosome), % (no concentration beside the values); AID 720706, 2013;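 active = significant combined selectivity score with lowered wild-type GFP, culture density cut under 30%, mutant RFP and density less affected; inactive = any of these conditions unmet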
PfHsp90 yeast 2 = growth inhibition of PfHsp90-expressing yeast, primary screen, antimalarial PfHsp90 inhibitor project, S. cerevisiae, BacTiter-Glo luminescence, single point, set 2. actives 0.32% (n = 310,000). inhibition, % at 9.4 µM. AID 504621, 2011. BacTiter-Glo ATP, 48 h; yeast lacking PDR1 and PDR3 efflux regulators;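 active = every replicate shows inhibition above about 80%, whatever the replicate mean, limit read from the data; inconclusive = mean inhibition reaches the set limit but some replicate falls short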
DENV2 CPE = inhibitors of DENV2 cytopathic effect, primary screen, cell-based, plate reader, single concentration; DENV2-infected cells, cytopathic effect rescue; CPE inhibition, % at 9.99 µM; actives 1.7% (n = 350,000); AID 651640, 2012; in the data active = CPE inhibition above about 20%, passing the limit was not always enough; inconclusive = no clear call, values can overlap the other calls; tested in BHK-21 cells
AF4-AF9 inh = inhibitors of AF4 peptide binding to AF9, primary screen, biochemical, AlphaScreen, biotin-AF4 peptide, FLAG-AF9, single point; inhibition, % at 10 µM; actives 0.47% (n = 350,000);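 active = every replicate reaching a set inhibition limit, whatever the replicate mean, cut at about 25% in these data; inconclusive = mean inhibition reaches that limit but some replicates miss it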
Target sequence (P42568 whole entry, looked up): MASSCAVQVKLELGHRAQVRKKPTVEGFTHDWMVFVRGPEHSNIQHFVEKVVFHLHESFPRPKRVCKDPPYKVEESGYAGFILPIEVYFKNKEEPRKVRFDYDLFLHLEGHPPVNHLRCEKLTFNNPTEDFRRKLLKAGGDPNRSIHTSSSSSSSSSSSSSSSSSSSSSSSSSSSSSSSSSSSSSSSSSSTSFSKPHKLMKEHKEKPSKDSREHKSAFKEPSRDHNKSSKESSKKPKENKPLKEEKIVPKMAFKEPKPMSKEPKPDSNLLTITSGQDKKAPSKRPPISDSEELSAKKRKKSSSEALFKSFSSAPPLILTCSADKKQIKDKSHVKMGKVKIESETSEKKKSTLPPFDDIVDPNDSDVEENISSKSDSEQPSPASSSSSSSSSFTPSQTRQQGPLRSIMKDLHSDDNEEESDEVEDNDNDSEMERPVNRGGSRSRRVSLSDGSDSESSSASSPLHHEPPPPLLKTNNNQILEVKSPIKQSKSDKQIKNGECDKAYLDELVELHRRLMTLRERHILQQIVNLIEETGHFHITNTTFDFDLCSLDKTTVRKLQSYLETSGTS
A number is an active result; . = inactive; ? = inconclusive; / = no result given; ! = not active in a repeat.

SMILES | Cneo AK release | S100A4 MyoIIA | Ecoli rRNA inh | PfHsp90 yeast 2 | DENV2 CPE | AF4-AF9 inh
COc1cccc(N2CCN(CC(=O)NC(C)c3ccccc3)CC2)c1 (stereo not drawn) | . | . | . | . | . | .
Cc1nc2ccc(Br)cc2c(=O)n1Cc1cccs1 | / | . | -31.8 | . | . | .
CCCCCCCCN1C(=O)[C@H](CC(=O)NCCCCc2ccccc2)C[C@@]2(C(=O)OC)CC(C)(C)CC=C12 | / | . | / | / | 35.0 | /
Cc1ccc(C23CC4CC(CC(C(N)=O)(C4)C2)C3)cc1 | . | . | -23 | . | ? | .
N=C(N)SCc1cn(-c2ccccc2)nc1-c1ccc(Br)cc1 | / | . | . | . | . | 33
C[C@@H]1CN([C@H](C)CO)C(=O)Cc2cc(NC(=O)CCN3CCOCC3)ccc2O[C@@H]1CN(C)S(=O)(=O)c1cn(C)cn1 | . | . | . | / | 21.9 | .
CCOc1ccc(OCc2ccc(C(=O)O)o2)cc1 | / | / | / | . | / | /
C[C@@H]1CCCCO[C@@H](CN(C)C(=O)C2CCCCC2)[C@@H](C)CN([C@@H](C)CO)C(=O)c2cc(NC(=O)CCC(F)(F)F)ccc2O1 | . | . | . | / | . | .
CN1CCN(CCCNC(=O)c2ccc(/C=C3\Sc4ccccc4N(Cc4ccc(F)cc4)C3=O)cc2)CC1 | . | . | . | . | . | .
COc1ccc(-c2cc(C)no2)cc1S(=O)(=O)NCCc1ccco1 | . | . | . | . | . | 25.8
COc1ccc(S(=O)(=O)Nc2cccc3c2O[C@@H](CN(C)C(=O)Nc2ccc4c(c2)OCO4)[C@@H](C)CN([C@H](C)CO)C3=O)cc1 | . | . | . | / | 21 | .
CN1CCN(C(=O)C[C@@H]2C[C@H]3c4cc(NC(=O)NC5CCCCC5)ccc4O[C@H]3[C@@H](CO)O2)CC1 | . | . | . | / | . | .
COc1ccccc1-c1ccc2c(c1)O[C@H](CN(C)C(=O)Nc1cccc(F)c1)[C@@H](C)CN([C@H](C)CO)S2(=O)=O | . | . | . | / | . | .
CCOC(=O)/C(=N\Nc1ccccc1[N+](=O)[O-])c1csc(N)n1 | / | . | -26.7 | . | . | .
CSc1ccccc1NC(=O)Nc1cccc(Cl)c1 | . | . | -28 | . | . | .
C[C@@H]1CN([C@@H](C)CO)C(=O)c2cc(C#Cc3cccc(F)c3)cnc2O[C@H]1CN(C)C(=O)C1CCCCC1 | . | . | . | / | 21.7! | .
COc1cccc(NC(=O)N(C)C[C@@H]2Oc3cc(C#Cc4ccc(F)cc4)ccc3S(=O)(=O)N([C@@H](C)CO)C[C@H]2C)c1 | . | . | . | / | . | .
Cc1ccc(Nc2nc(N)c([N+](=O)[O-])c(N3CCCC(C)C3)n2)cc1C (stereo not drawn) | . | / | / | 132 | / | /
CC(Sc1nc(O)c(-c2ccccc2)c(=O)[nH]1)C(=O)Nc1ccc(Cl)cc1 (stereo not drawn) | / | . | -23.9 | . | . | .
CCS(=O)(=O)N1CC(=O)N2[C@H](C1)[C@@H](c1ccc(-c3ccc(C)cc3)cc1)[C@@H]2CO | / | . | . | / | . | .
Cc1noc(C)c1NC(=O)Nc1ccc2c(c1)C(=O)N([C@H](C)CO)C[C@@H](C)[C@H](CN(C)S(C)(=O)=O)OCCCC[C@@H](C)O2 | 103 | . | . | / | . | .
O=C(CN1CCOCC1)N[C@@H]1CC[C@H](CCNS(=O)(=O)c2ccccc2F)O[C@@H]1CO | / | / | . | / | / | /
O=C(CN1CCC(n2nnc3cc(F)ccc32)CC1)N1CCc2ccccc2C1 | . | . | -23 | . | . | .
C[C@@H]1CN([C@H](C)CO)C(=O)c2cc(NS(=O)(=O)c3cccs3)ccc2O[C@@H]1CN(C)C(=O)Nc1ccc2c(c1)OCO2 | . | . | . | / | . | .
COc1ccc(S(=O)(=O)N[C@H]2CC[C@@H](CC(=O)NCCc3ccncc3)O[C@@H]2CO)cc1 | . | . | . | / | . | .
SMILES | Cneo AK release | S100A4 MyoIIA | Ecoli rRNA inh | PfHsp90 yeast 2 | DENV2 CPE | AF4-AF9 inh
O=C(Nc1ccc(F)cc1)N1CC(=O)N2[C@H](CO)[C@H](c3ccc(C4=CCCC4)cc3)[C@@H]2C1 | / | . | . | / | . | .
CCCO/N=C1/C(=O)N(c2ccccc2)c2ccccc21 | / | . | -37.9 | . | . | .
CN1/C(=C\C=C2/SC(=S)NC2=O)C(C)(C)c2ccccc21 | / | 103.7 | . | . | . | .
CCOC(=O)[C@]12CCCC=C1N(CCC1=CCCCC1)C(=O)[C@H](CC(=O)NCc1cccc(C(F)(F)F)c1)C2 | / | . | / | / | . | /
Cc1cccc(NC(=O)CN(C)S(=O)(=O)c2cccc3cccnc23)c1 | . | . | . | . | . | .
COCC(=O)Nc1ccc2c(c1)OC[C@@H](C)N(Cc1cccc(F)c1)C[C@H](C)[C@H](OC)CN(C)C2=O | . | . | . | / | 35.5 | .
Cc1noc(C)c1S(=O)(=O)N(C)C[C@H]1Oc2ccc(NC(=O)Nc3ccc(C(F)(F)F)cc3)cc2CC(=O)N([C@@H](C)CO)C[C@@H]1C | . | / | . | / | . | /
CCn1c2c(c(=N)c3c1CCC3)CCC2 | / | . | . | . | . | .
COc1ccccc1CN1[C@@H]2Cn3c(cccc3=O)[C@H]1[C@@H](C(=O)N1CCc3ccccc3C1)[C@@H]2CO | . | . | . | / | . | .
COc1ccc(NC(=O)Nc2ccc3c(c2)C(=O)N([C@@H](C)CO)C[C@H](C)[C@H](CN(C)S(=O)(=O)c2cn(C)cn2)O3)cc1 | . | . | . | / | . | .
O=C(Nc1ccc(F)cc1)Nc1ccc2c(c1)[C@@H]1C[C@H](CC(=O)N3CCCCC3)O[C@@H](CO)[C@@H]1O2 | . | / | . | / | . | /
O=C(Nc1ccc(OC(F)(F)F)cc1)Oc1ccccc1N1CCCCC1 | . | . | -49.5 | / | . | .
CC(C)c1nnc(NC(=O)C2CCN(C(=O)Nc3ccc(Cl)cc3)CC2)s1 | . | . | -23.3 | . | . | .
C[C@H](NC(=O)C[C@@H]1CC[C@H](NC(=O)Nc2ccc3c(c2)OCO3)[C@@H](CO)O1)c1ccccc1 | . | . | . | / | . | .
C[C@@H]1CN([C@@H](C)CO)C(=O)Cc2cc(NS(C)(=O)=O)ccc2O[C@@H]1CN(C)C(=O)Nc1ccccc1 | . | . | . | / | . | .
C[C@@H]1CN([C@@H](C)CO)C(=O)c2cc(NC(=O)Nc3ccccc3)ccc2O[C@@H]1CN(C)C(=O)Nc1cccc2ccccc12 | 108 | . | . | / | . | .
N#C[C@H]1[C@@H](c2ccccc2C2=CCCC2)[C@H](CO)N1C(=O)NC1CCCCC1 | / | . | . | / | . | .
C[C@@H]1CN([C@@H](C)CO)C(=O)c2cc(NC(=O)Nc3ccc(C(F)(F)F)cc3)ccc2O[C@@H](C)CCCCO[C@H]1CN(C)Cc1ccc(Cl)c(Cl)c1 | . | . | . | / | 23.8 | .
CCCC(=O)Nc1ccc2c(c1)C(=O)N(C)C[C@H](OC)[C@H](C)CN(C(=O)CC)[C@@H](C)CO2 | / | / | . | / | / | /
CCC(=O)NC(c1ccccc1OC)c1ccc2cccnc2c1O (stereo not drawn) | / | / | / | . | / | /
O=C(c1ccccc1)N1CC[C@H]2[C@H](CO)Nc3ccc(C#Cc4cccc(F)c4)cc3[C@H]21 | . | / | . | / | 63.6 | /

Screening results from PubChem BioAssay.
